Assay results pooled from the literature.
Protocols differ between the studies behind these lines.

Structure (SMILES)	cell line	assay	conditions	quantity	result
CNC(=O)c1cc(Oc2ccc(NC(=O)Nc3cc(C(C)(C)C)nn3-c3ccc4ncccc4c3)c(F)c2)ccn1	HUVEC	cell migration	–	IC50	0.022 nM
O=C1C=CC(=O)c2ccccc21	HFF-1	cell growth or viability, MTT	48 h	IC50	26700 nM
N[C@@H](Cc1ccc(N(CCCl)CCCl)cc1)C(=O)O	PC-3	cell growth or viability, CCK-8	48 h	IC50	> 50000 nM
COc1ccc(C(=O)c2c[nH]c3ncc(-c4ccc(N5CCN(S(C)(=O)=O)CC5)nc4)cc23)cc1	A549	cell growth or viability, MTT	10 µM, 48 h	viability	80.2%
C[C@@H]1C[C@@H]([C@H](O)CC2CC(=O)NC(=O)C2)C(=O)[C@@H](C)C1	NIH3T3	cell growth or viability, MTT	24 h	IC50	800 nM
Nc1nc2c(c(=O)[nH]1)C[C@@H](CCc1ccc(C(=O)N[C@@H](CCC(=O)O)C(=O)O)cc1)CN2	R2/PCFT4	cell growth or viability	96 h, pH 7.2	IC50	248 nM
CCC(=O)Oc1cccc2c1C(=O)C=CC2=O	HFF-1	cell growth or viability, MTT	48 h	IC50	7800 nM
Cc1cc(C)cc(COc2cc3c(cc2OCc2cc(C)cc(C)c2)[C@H]2C[C@](O)(Cc4cn(CC(=O)Nc5ccc(S(=O)(=O)F)cc5)nn4)C[C@H](C)N2CC3)c1	PC-3	cell growth or viability, MTT	–	IC50	1330 nM
O=C(c1ccc(F)cc1)c1c[nH]c2ncc(-c3ccnc(N4CCOCC4)c3)cc12	A549	cell growth or viability, MTT	10 µM, 48 h	viability	94.1%
Cc1cc(C)cc(COc2cc3c(cc2OCc2cc(C)cc(C)c2)[C@H]2C[C@](O)(Cc4cn(-c5ccc(S(=O)(=O)F)cc5)nn4)C[C@H](C)N2CC3)c1	PC-3	cell growth or viability, MTT	–	IC50	392 nM
O=C(O)CCn1cc(C(=O)c2ccc(F)cc2)c2cc(-c3ccc(N4CCNCC4)nc3)cnc21	A549	cell growth or viability, MTT	10 µM, 48 h	viability	88.5%
O=C(O)CCCc1ccc(N(CCCl)CCCl)cc1	PC-3	cell growth or viability, CCK-8	48 h	IC50	> 50000 nM
CN1CCN(c2ccc(-c3cnc4[nH]cc(C(=O)c5ccc(F)cc5)c4c3)cc2)CC1	A549	cell growth or viability, MTT	10 µM, 48 h	viability	73%
Nc1nc2sc(CCCCc3ccc(C(=O)N[C@@H](CCC(=O)O)C(=O)O)cc3)cc2c(=O)[nH]1	R2/PCFT4	cell growth or viability	96 h, pH 7.2	IC50	> 1000 nM
CCCCCCCCc1ccc(C(=O)Nc2ccccc2C(=O)OCC)cc1	PC-3	cell growth or viability, MTT	72 h	IC50	> 100000 nM
